{"source": "ChEMBL document CHEMBL1122658", "about": "“Amnesia-reversal activity of a series of N-[(disubstituted-amino)alkyl] -2-oxo-1-pyrrolidineacetamides, including pramiracetam” (1984)", "key": {"Mus musculus [1]": {"test_system": "Mus musculus", "experiment": "Ability to reverse electroconvulsive shock (ECS) induced amnesia in mice, after administering intraperitoneally, at a dose of 80.0 mg/kg", "assay_type": "functional", "conditions": "route intraperitoneal", "procedure,_shortened": "(§1)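 Male CF-1 mice (20-25 g), five groups of 20, trained in one trial on step-through inhibitory avoidance (darkened chamber). ECS given 2 h after training. Test drug or vehicle placebo injected ip 2 h after ECS, 1 h before retention test. Entry into box within 60 s scored as amnesia. % reversal = (drug − base-line ECS+placebo)/(ceiling no-ECS+placebo − base-line) ×100.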"}, "Mus musculus [2]": {"test_system": "Mus musculus", "experiment": "Ability to reverse electroconvulsive shock (ECS) induced amnesia in mice, after administering intraperitoneally, at a dose of 0.63 mg/kg", "assay_type": "functional", "conditions": "route intraperitoneal", "procedure,_shortened": "as §1"}, "Mus musculus [3]": {"test_system": "Mus musculus", "experiment": "Ability to reverse electroconvulsive shock induced amnesia in mice, after administering intraperitoneally at a dose of 1.25 mg/kg", "assay_type": "functional", "conditions": "route intraperitoneal", "procedure,_shortened": "as §1"}, "Mus musculus [4]": {"test_system": "Mus musculus", "experiment": "Compound was evaluated for the ability to reverse electroconvulsive shock (ECS) induced amnesia in mice, after administering intraperitoneally, at a dose of […] mg/kg", "assay_type": "functional", "procedure,_shortened": "as §1"}, "Mus musculus [5]": {"test_system": "Mus musculus", "experiment": "Ability to reverse electroconvulsive shock induced amnesia in mice, after administering intraperitoneally at a dose of 20.0 mg/kg", "assay_type": "functional", "conditions": "route intraperitoneal", "procedure,_shortened": "as §1"}, "Mus musculus [6]": {"test_system": "Mus musculus", "experiment": "Ability to reverse electroconvulsive shock induced amnesia in mice, after administering intraperitoneally at a dose of 5 mg/kg", "assay_type": "functional", "conditions": "route intraperitoneal", "procedure,_shortened": "as §1"}, "Mus musculus [7]": {"test_system": "Mus musculus", "experiment": "Ability to reverse electroconvulsive shock (ECS) induced amnesia in mice, after administering intraperitoneally, at a dose of 160 mg/kg", "assay_type": "functional", "conditions": "route intraperitoneal", "procedure,_shortened": "as §1"}, "Mus musculus [8]": {"test_system": "Mus musculus", "experiment": "Compound was evaluated for the ability to reverse electroconvulsive shock (ECS) induced amnesia in mice, after administering intraperitoneally, at a dose of 320 mg/kg", "assay_type": "functional", "conditions": "route intraperitoneal", "procedure,_shortened": "as §1"}, "Mus musculus [9]": {"test_system": "Mus musculus", "experiment": "Ability to reverse electroconvulsive shock (ECS) induced amnesia in mice, after administering intraperitoneally, at a dose of 80 mg/kg", "assay_type": "functional", "conditions": "route intraperitoneal", "procedure,_shortened": "as §1"}, "Mus musculus [10]": {"test_system": "Mus musculus", "experiment": "Ability to reverse electroconvulsive shock induced amnesia in mice, after administering intraperitoneally at a dose of 20 mg/kg", "assay_type": "functional", "conditions": "route intraperitoneal", "procedure,_shortened": "as §1"}, "Mus musculus [11]": {"test_system": "Mus musculus", "experiment": "Compound was evaluated for the ability to reverse electroconvulsive shock (ECS) induced amnesia in mice, after administering intraperitoneally, at a dose of 5 mg/kg", "assay_type": "functional", "conditions": "route intraperitoneal", "procedure,_shortened": "as §1"}, "Mus musculus [12]": {"test_system": "Mus musculus", "experiment": "Ability to reverse electroconvulsive shock (ECS) induced amnesia in mice, after administering intraperitoneally, at a dose of 5 mg/kg", "assay_type": "functional", "conditions": "route intraperitoneal", "procedure,_shortened": "as §1"}, "Mus musculus [13]": {"test_system": "Mus musculus", "experiment": "Compound was evaluated for the ability to reverse electroconvulsive shock (ECS) induced amnesia in mice, after administering intraperitoneally, at a dose of 10 mg/kg", "assay_type": "functional", "conditions": "route intraperitoneal", "procedure,_shortened": "as §1"}, "Mus musculus [14]": {"test_system": "Mus musculus", "experiment": "Ability to reverse electroconvulsive shock induced amnesia in mice, after administering intraperitoneally at a dose of 2.5 mg/kg", "assay_type": "functional", "conditions": "route intraperitoneal", "procedure,_shortened": "as §1"}, "Mus musculus [15]": {"test_system": "Mus musculus", "experiment": "Compound was evaluated for the ability to reverse electroconvulsive shock (ECS) induced amnesia in mice, after administering intraperitoneally, at a dose of 40 mg/kg", "assay_type": "functional", "conditions": "route intraperitoneal", "procedure,_shortened": "as §1"}, "Mus musculus [16]": {"test_system": "Mus musculus", "experiment": "Compound was evaluated for the ability to reverse electroconvulsive shock (ECS) induced amnesia in mice, after administering intraperitoneally, at a dose of 40.0 mg/kg", "assay_type": "functional", "conditions": "route intraperitoneal", "procedure,_shortened": "as §1"}, "Mus musculus [17]": {"test_system": "Mus musculus", "experiment": "Compound was evaluated for the ability to reverse electroconvulsive shock (ECS) induced amnesia in mice, after administering intraperitoneally, at a dose of 80.0 mg/kg; 18 of 20 mice died at this dose", "assay_type": "functional", "conditions": "route intraperitoneal", "procedure,_shortened": "as §1"}, "Mus musculus [18]": {"test_system": "Mus musculus", "experiment": "Compound was evaluated for the ability to reverse electroconvulsive shock (ECS) induced amnesia in mice, after administering intraperitoneally, at a dose of 320.0 mg/kg; 18 of 20 mice died at this dose before completion of the test", "assay_type": "functional, organism-based", "parameters": "dose 320 mg/kg", "procedure,_shortened": "as §1"}}, "note": "Several values for one entry are separate records, joined by “and”; a condition that tells them apart may be missing. Identical values can stand only once.", "data": [{"compound": "CC1CCCCN1CCCNC(=O)CN1CCCC1=O", "note": "(stereo not drawn)", "values": [{"measurement": "Amnesia reversal", "setting": "Mus musculus [1]", "value": 17, "unit": "%"}, {"measurement": "Amnesia reversal", "setting": "Mus musculus [2]", "value": 0, "unit": "%"}, {"measurement": "Amnesia reversal", "setting": "Mus musculus [3]", "value": 0, "unit": "%"}, {"measurement": "Amnesia reversal", "setting": "Mus musculus [4]", "value": 10, "unit": "%"}, {"measurement": "Amnesia reversal", "setting": "Mus musculus [5]", "value": 33, "unit": "%"}, {"measurement": "Amnesia reversal", "setting": "Mus musculus [6]", "value": 33, "unit": "%"}]}, {"compound": "O=C(CN1CCCC1=O)NCCCN1CCOCC1", "values": [{"measurement": "Amnesia reversal", "setting": "Mus musculus [1]", "value": 58, "unit": "%"}, {"measurement": "Amnesia reversal", "setting": "Mus musculus [7]", "value": 54, "unit": "%"}, {"measurement": "Amnesia reversal", "setting": "Mus musculus [5]", "value": 17, "unit": "%"}, {"measurement": "Amnesia reversal", "setting": "Mus musculus [8]", "value": 15, "unit": "%"}, {"measurement": "Amnesia reversal", "setting": "Mus musculus [6]", "value": 0, "unit": "%"}]}, {"compound": "CC1CCCC(C)N1CCCNC(=O)CN1CCC(c2ccccc2)C1=O", "note": "(stereo not drawn)", "values": [{"measurement": "Amnesia reversal", "setting": "Mus musculus [9]", "value": 0, "unit": "%"}, {"measurement": "Amnesia reversal", "setting": "Mus musculus [10]", "value": 67, "unit": "%"}, {"measurement": "Amnesia reversal", "setting": "Mus musculus [11]", "value": 50, "unit": "%"}]}, {"compound": "NC(=O)CN1CCCC1=O", "note": "[PIRACETAM]", "values": [{"measurement": "Amnesia reversal", "setting": "Mus musculus [9]; 80 mg/kg", "value": "15% and 10%"}, {"measurement": "Amnesia reversal", "setting": "Mus musculus [10]", "value": 20, "unit": "%"}, {"measurement": "Amnesia reversal", "setting": "Mus musculus [12]", "value": 10, "unit": "%"}, {"measurement": "Amnesia reversal", "setting": "Mus musculus [11]", "value": 15, "unit": "%"}]}, {"compound": "C1CCc2nnnn2CC1", "note": "[PENTYLENETETRAZOL]", "values": [{"measurement": "Amnesia reversal", "setting": "Mus musculus [13]", "value": 10, "unit": "%"}, {"measurement": "Amnesia reversal", "setting": "Mus musculus [14]", "value": 15, "unit": "%"}, {"measurement": "Amnesia reversal", "setting": "Mus musculus [10]", "value": 15, "unit": "%"}, {"measurement": "Amnesia reversal", "setting": "Mus musculus [15]", "value": 15, "unit": "%"}, {"measurement": "Amnesia reversal", "setting": "Mus musculus [6]", "value": 20, "unit": "%"}]}, {"compound": "CC(C)(CNC(=O)CN1CCCC1=O)N1CCCCC1", "values": [{"measurement": "Amnesia reversal", "setting": "Mus musculus [1]", "value": 55, "unit": "%"}, {"measurement": "Amnesia reversal", "setting": "Mus musculus [7]", "value": 45, "unit": "%"}, {"measurement": "Amnesia reversal", "setting": "Mus musculus [5]", "value": 27, "unit": "%"}, {"measurement": "Amnesia reversal", "setting": "Mus musculus [8]", "value": 27, "unit": "%"}, {"measurement": "Amnesia reversal", "setting": "Mus musculus [15]", "value": 73, "unit": "%"}, {"measurement": "Amnesia reversal", "setting": "Mus musculus [6]", "value": 18, "unit": "%"}]}, {"compound": "CN(C)CCCN1c2ccccc2CCc2ccccc21", "note": "[IMIPRAMINE]", "values": [{"measurement": "Amnesia reversal", "setting": "Mus musculus [13]", "value": 10, "unit": "%"}, {"measurement": "Amnesia reversal", "setting": "Mus musculus [10]", "value": 5, "unit": "%"}, {"measurement": "Amnesia reversal", "setting": "Mus musculus [16]", "value": 15, "unit": "%"}, {"measurement": "Amnesia reversal", "setting": "Mus musculus [6]", "value": 10, "unit": "%"}]}, {"compound": "NC1=NC(=O)C(c2ccccc2)O1", "note": "(stereo not drawn) [PEMOLINE]", "values": [{"measurement": "Amnesia reversal", "setting": "Mus musculus [13]", "value": 56, "unit": "%"}, {"measurement": "Amnesia reversal", "setting": "Mus musculus [14]", "value": 20, "unit": "%"}, {"measurement": "Amnesia reversal", "setting": "Mus musculus [10]", "value": 44, "unit": "%"}, {"measurement": "Amnesia reversal", "setting": "Mus musculus [16]", "value": 56, "unit": "%"}, {"measurement": "Amnesia reversal", "setting": "Mus musculus [12]", "value": 20, "unit": "%"}]}, {"compound": "CCC1CCC(=O)N1CC(=O)NCCCN1C(C)CCCC1C", "note": "(stereo not drawn)", "values": [{"measurement": "Amnesia reversal", "setting": "Mus musculus [17]", "value": 42, "unit": "%"}, {"measurement": "Amnesia reversal", "setting": "Mus musculus [3]", "value": 20, "unit": "%"}, {"measurement": "Amnesia reversal", "setting": "Mus musculus [14]", "value": 50, "unit": "%"}, {"measurement": "Amnesia reversal", "setting": "Mus musculus [5]", "value": 42, "unit": "%"}, {"measurement": "Amnesia reversal", "setting": "Mus musculus [12]", "value": 50, "unit": "%"}]}, {"compound": "CCC1(C)CC(=O)NC1=O", "note": "(stereo not drawn) [ETHOSUXIMIDE]", "values": [{"measurement": "Amnesia reversal", "setting": "Mus musculus [9]", "value": 10, "unit": "%"}, {"measurement": "Amnesia reversal", "setting": "Mus musculus [13]", "value": 15, "unit": "%"}, {"measurement": "Amnesia reversal", "setting": "Mus musculus [7]", "value": 10, "unit": "%"}, {"measurement": "Amnesia reversal", "setting": "Mus musculus [10]", "value": 12, "unit": "%"}, {"measurement": "Amnesia reversal", "setting": "Mus musculus [15]", "value": 10, "unit": "%"}]}, {"compound": "CC1CCCC(C)N1CCCCNC(=O)CN1CCCC1=O", "note": "(stereo not drawn)", "values": [{"measurement": "Amnesia reversal", "setting": "Mus musculus [9]", "value": 100, "unit": "%"}, {"measurement": "Amnesia reversal", "setting": "Mus musculus [7]", "value": 60, "unit": "%"}, {"measurement": "Amnesia reversal", "setting": "Mus musculus [10]", "value": 60, "unit": "%"}, {"measurement": "Amnesia reversal", "setting": "Mus musculus [18]", "value": "18 of 20 mice died at this dose before completion of the test"}, {"measurement": "Amnesia reversal", "setting": "Mus musculus [6]", "value": 50, "unit": "%"}]}]}
